The source made the active and inactive calls. No cut-off for these calls is given here.

Series [1] deals with SH-SY5Y. Briefly: Neuroprotective activity against glutamate-induced cytotoxicity in human SH-SY5Y cells at 10 uM pretreated for 2 hrs followed by glutamate stimulation and measured after 24 hrs by MTT assay. The class given is functional, cell-based. The conditions noted are these: time 26.0 hrs. The procedure, abridged:
(§1)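 SH-SY5Y cells seeded at 5000 per well and grown 24 h. Pretreated 2 h with compound (2.5 or 10 μM, diluted in DMEM from 10⁻¹ M DMSO stock), then H₂O₂ 200 μM, glutamate 20 mM or aggregated Aβ1-42 15 μM for 24 h. MTT added for 4 h, formazan dissolved in DMSO, absorbance read at 492 nm. Viability relative to untreated control; mean ± SEM, n = 3.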

Series [2] can be described thus: Ratio of AUC in brain to plasma of ICR mouse at 10 mg/kg, po measured upto 240 mins. The class given is ADME, organism-based. The conditions noted are these: read-out: Ratio AUC. The procedure, abridged:
(§2)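 ICR mice given 10 mg/kg orally in 5% DMSO/40% PEG400/55% saline (1 mg/mL). Blood (retro-orbital) and brain collected at 30, 60, 120 and 240 min. Brain homogenized in 2 volumes PBS, extracted with ethyl acetate, dried and reconstituted in mobile phase. Plasma processed as in the rat study; LC/MS/MS. Brain/plasma ratios from exposures, AUC(B) vs AUC(P).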

A short description of series [3]: Hepatotoxicity in ICR mouse assessed as change in aspartate aminotransferase activity at 1 g/kg, ig administered daily for 14 days measured upto 36 hrs post-administration. The conditions noted are these: in vivo, po, 1000 mg/kg, 336 h, time 14 day. The class given is toxicity. In outline:
(§3)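 Heparinized serum from ICR mice taken at 8, 22 and 36 h after oral compound or saline control; AST and ALT activities measured.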

The target in the next series is Cholinesterase (Equus caballus, UniProt P81908). Briefly: Inhibition of equine serum BChE using butyrylthiocholine iodide as substrate preincubated for 5 mins followed by substrate addition and measured after 2 mins by DTNB-reagent based Ellman's method. A general note: Ellman's reagent forms a yellow product with free thiols.
Chain of Cholinesterase (P81908 whole entry): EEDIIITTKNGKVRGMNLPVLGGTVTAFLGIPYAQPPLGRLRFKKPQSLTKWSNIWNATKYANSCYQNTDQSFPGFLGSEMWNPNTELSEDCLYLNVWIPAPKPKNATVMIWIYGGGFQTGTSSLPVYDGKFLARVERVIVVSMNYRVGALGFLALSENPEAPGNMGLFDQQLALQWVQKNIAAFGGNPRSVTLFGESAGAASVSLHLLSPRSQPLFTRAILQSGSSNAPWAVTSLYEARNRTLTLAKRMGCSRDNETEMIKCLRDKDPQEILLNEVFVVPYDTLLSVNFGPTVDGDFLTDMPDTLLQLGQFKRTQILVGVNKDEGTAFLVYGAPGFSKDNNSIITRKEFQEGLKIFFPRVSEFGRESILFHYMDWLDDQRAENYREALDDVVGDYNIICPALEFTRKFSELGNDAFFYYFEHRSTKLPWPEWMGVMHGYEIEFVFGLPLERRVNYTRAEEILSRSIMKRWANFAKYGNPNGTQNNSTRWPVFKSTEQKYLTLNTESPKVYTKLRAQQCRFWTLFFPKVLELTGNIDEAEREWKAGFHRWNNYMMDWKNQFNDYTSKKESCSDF
Series [4] relates to SH-SY5Y. Briefly: Cytotoxicity against human SH-SY5Y cells assessed as survival rate at 100 uM incubated for 24 hrs by MTT assay. The class given is functional. In outline:
(§4)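 Cells seeded at 1 × 10⁴/well in DMEM with 10% FBS and left overnight, then given compound (DMSO stock diluted in DMEM) for 24 h at 37 °C. MTT added for 4 h, formazan dissolved in DMSO, absorbance read at 492 nm. Viability taken as OD treated/OD DMEM × 100%; IC50 from three independent experiments, mean SD.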
On the technique in general: Tetrazolium dyes change colour on reduction, which living cells bring about.

A further series deals with PC-12. Briefly: Cytotoxicity against rat PC-12 cells assessed as reduction in cell viability incubated for 24 hrs by MTT assay. The class given is functional, cell-based. The conditions noted are these: PC-12, 24 h. The procedure, abridged:
as §4

Another series relates to BV-2. Briefly: Cytotoxicity against mouse BV-2 cells assessed as survival rate at 100 uM incubated for 24 hrs by MTT assay. The class given is functional. In outline:
as §4

The next series concerns L02. Briefly: Cytotoxicity against human L02 cells assessed as survival rate at 100 uM incubated for 24 hrs by MTT assay. The class given is functional. In outline: as §4
Series [5] can be described thus: Acute toxicity in ICR mouse assessed as abnormal behaviour at 1 g/kg, ig administered […]. The conditions noted are these: in vivo, po, 1000 mg/kg. The procedure, abridged:
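Single dose of 1 g/kg given intragastrically on day 1 to overnight-fasted mice (15−18 g), suspended in 5% DMSO, 40% PEG 400, 55% saline. Male and female groups (n = 9), with vehicle controls. Death, daily behaviour and body mass followed over the next 2 weeks.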

Series [6] can be described thus: Hepatotoxicity in ICR mouse assessed as change in alanine aminotransferase activity at 1 g/kg, ig administered daily for 14 days measured upto 36 hrs post-administration. The class given is toxicity. The conditions noted are these: in vivo, po, 1000 mg/kg, 336 h, time 14 day. In outline: as §3
Series [7] in a line: AUC (0 to infinity) in overnight fasted Sprague-Dawley rat at 10 mg/kg, po measured upto 1440 mins by LC/MS/MS analysis. The class given is ADME, organism-based. Details: route oral, dose 10 mg/kg, time <=1440. The conditions noted are these: in vivo. In outline:
(§5)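 Male SD rats (180−220 g), n = 8 per route, fasted overnight with water available. Single 10 mg/kg dose p.o. or i.v. in DMSO/PEG400/saline (10:80:10). Retro-orbital blood taken into heparinized tubes at 1–1440 min. Plasma precipitated with methanol containing theophylline internal standard, then LC/MS/MS against a blank-plasma standard curve. Parameters from noncompartmental extravascular analysis; mean ± SD.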

Series [8] in a line: MRT (0 to infinity) in overnight fasted Sprague-Dawley rat at 10 mg/kg, po measured upto 1440 mins by LC/MS/MS analysis. The class given is ADME, organism-based. The conditions noted are these: in vivo. In outline: as §5
The nature of series [9]: MRT (0 to infinity) in overnight fasted Sprague-Dawley rat at 10 mg/kg, iv measured upto 1440 mins by LC/MS/MS analysis. Type of series: ADME, organism-based. The conditions noted are these: in vivo. In outline:
as §5

Series [10] can be described thus: Half life in overnight fasted Sprague-Dawley rat at 10 mg/kg, iv measured upto 1440 mins by LC/MS/MS analysis. Type of series: ADME, organism-based. The conditions noted are these: in vivo. In outline: as §5
Series [11] is described as follows: Tmax in overnight fasted Sprague-Dawley rat at 10 mg/kg, po measured upto 1440 mins by LC/MS/MS analysis. Type of series: ADME, organism-based. The conditions noted are these: in vivo, 24 h. The procedure, abridged: as §5
The nature of series [12]: Cmax in overnight fasted Sprague-Dawley rat at 10 mg/kg, iv measured upto 1440 mins by LC/MS/MS analysis. Type of series: ADME, organism-based. Details: route intravenous, dose 10 mg/kg, time <=1440. The conditions noted are these: in vivo, 24 h. The procedure, abridged:
as §5

Series [13] in a line: Oral bioavailability in overnight fasted Sprague-Dawley rat at 10 mg/kg measured upto 1440 mins by LC/MS/MS analysis. The conditions noted are these: in vivo. Type of series: ADME, organism-based. The procedure, abridged:
as §5

Series [14] in a line: Effective permeability of the compound in pH 7.4 PBS/EtOH (70:30) at 100 ug/ml incubated for 18 hrs by PAMPA-BBB assay. Type of series: ADME. The conditions noted are these: dose 100 µg/ml, read-out: Peff. In outline: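 PAMPA-BBB with porcine brain lipid in dodecane (20 mg/mL) on PVDF filter. Donor holds compound at 100 μg/mL final (from 5 mg/mL DMSO stock) in PBS pH 7.4/EtOH 70:30; acceptor holds the same buffer. Incubated 18 h at 25 °C; donor and acceptor concentrations by UV at five wavelengths. Four wells, at least three runs, nine permeability standards; mean ± SD.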

Series [15] is described as follows: AUC (0 to t) in ICR mouse plasma at 10 mg/kg, po measured upto 240 mins. The class given is ADME, organism-based. Details: route oral, dose 10 mg/kg, time <=240. In outline:
as §2

Series [16] relates to SH-SY5Y. Briefly: Neuroprotective activity against amyloid beta (1 to 42)-induced cytotoxicity in human SH-SY5Y cells at 2.5 uM pretreated for 2 hrs followed by amyloid beta (1 to 42) stimulation and measured after 24 hrs by MTT assay. The class given is functional, cell-based. The conditions noted are these: time 26.0 hrs. In outline:
as §1

Series [17] can be described thus: Ratio of drug concentration in brain to plasma of ICR mouse at 10 mg/kg, po measured after 1 hrs. The class given is ADME, organism-based. The procedure, abridged:
as §2

In the next series the test system is Mus musculus. Briefly: Anti-alzheimer activity in amyloid beta(1 to 42)-induced ICR mouse model of cognitive impairment assessed as reduction in escape latency time at 15 mg/kg, ig administered at days 2 to 14 by Morris water maze test. The class given is functional. The procedure, abridged:
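Mouse model by icv oligomerized Aβ1-42 (10 μg/mouse, aggregated 24 h at 37 °C in saline) on day 1; 15 mg/kg ig on days 2−14, n = 8. Morris water maze training on days 9−13, probe trial day 14, escape latency and track recorded. Mean SD.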

The test system of a further series is Plasma. Briefly: Increase in ghrelin levels in ICR mouse plasma assessed as inhibition of BChE. The class given is functional, cell-free.
Series [18] can be described thus: Toxicity in ICR mouse assessed as increase in body weight administered for 14 days and measured daily. The conditions noted are these: in vivo, 15 mg/kg, 336 h.

With `Nc1nonc1-c1nc2ccccc2n1CC(=O)Nc1cnc2ccccc2c1`, the outcome with SH-SY5Y [1], in the series with SH-SY5Y [16] and in the series on Plasma was Active. Also, in series [2], the Kp at 4 h was determined as 0.36. The Activity entry in series [3] is on record as “Non-Toxic”; in the series with SH-SY5Y [4] it was 62.19%; in the series with BV-2, 69.72%; in the series with L02, 70.64%; in series [5] it was “Non-Toxic”; in series [6], “Non-Toxic”. For the same compound, the Activity entry in series [18] is “Toxic”. Besides, the half-inhibitory concentration (IC50) against Cholinesterase worked out at 20 nM; in the series with PC-12, 33.5 µM. The same compound had an AUC(0-inf) in series [7] of 662 ng·h/mL. Further, the mean residence time (MRT inf) in series [8] is 11.6 h; in series [9] it was 14.1 h. The compound also gave a half-life in series [10] of 532 min. Also, the time of peak concentration (Tmax) in series [11] was found to be 9.5 h. This compound also returned a peak concentration (Cmax) in series [12] of 488.33 ng/mL. In series [13], the bioavailability is 73.4%. In addition, the Papp at 18 h, 100 ug/ml in series [14] came out at 4.45 ×10⁻⁶ cm/s. In [15], this compound had an AUC(0-t) at 4 h of 94.7 ng·h/mL. Besides, the Kp at 1 h in series [17] came out at 5.05. The Time with Mus musculus was 13.83 s.

Broadly, the IC50 is the concentration that inhibits the measured activity by half. One may read the AUC(0-inf) as the area under the concentration-time curve extrapolated to infinity. A high value points to high exposure. What is called MRT inf is a mean duration of stay, worked out from the concentration-time curve. The term half-life denotes the time in which the quantity being followed falls by half. Read a low half-life as rapid decline. In general, Tmax refers to the time from dosing to the highest level. For orientation: Cmax means the highest concentration seen after dosing. In general, bioavailability refers to dose-corrected exposure relative to a reference, in per cent. Read a high bioavailability as good availability. What is called AUC(0-t) is exposure summed from dosing to a finite time, without extrapolation to infinity. High values mean high exposure, low ones low exposure.

The record behind these values is ChEMBL document CHEMBL5038583, “Highly Potent and Selective Butyrylcholinesterase Inhibitors for Cognitive Improvement and Neuroprotection” (J Med Chem, 2021).
